# TROY signal inh: blocks TROY-dependent signaling in reporter cells. Q293 LMP1-TROYcd NF-kB luciferase reporter, 4 h. inhibition, % at 10 µM. 360,000 tested, 0.98% active. AID 1347056;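 active means compounds whose plate-normalised and pattern-corrected inhibition of the luciferase reporter signal at the single screening dose is 50% or more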
# FN deposit inh: fibronectin deposition inhibition | AH1F fibroblasts, Alexa488-fibronectin deposition fluorescence, overnight | inhibition, % at 12.6 µM | 350,000 tested, 0.086% active;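 active means mean inhibition across replicates of 30% or more, regardless of how many single replicates reach that level; inconclusive means mean under 30% yet at least half of replicates reach 30%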;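 further: positive control wells lacked labelled fibronectin entirely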
#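 Test system: AH1F fibroblast monolayer depositing Alexa488-labelled fibronectin into matrix. Input: 10000 cells per well. Technique: fluorescence, ex 485 nm, em 525 nm. Buffer or medium: DMEM plus 2% serum, read in PBS. Timing: 1 h cell adhesion before compound, then overnight fibronectin incubation. Compound: single dose, pinned. Read-out basis: inhibition from reduced deposited-fibronectin fluorescence.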
# XiGFP reactiv: reactivates the inactive X chromosome in mouse fibroblasts; XiGFP mouse fibroblasts, % GFP-positive cells imaging, 3 d; cells co-treated with 5-aza-dC sensitizer; scaled so ellipticine positive control = 100%; activation, % at 7.58 µM; 360,000 tested, 0.055% active; AID 743238;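 active means mean normalized replicate activation at least 10% and every replicate at or above 10%; inconclusive means only one of the two criteria met; inactive means mean below 10% and not all replicates reach 10%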;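 further: 0% = median of on-plate neutral control wells and 100% = ellipticine 6 µM median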
#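 Assay system: SV40-immortalized XiGFP fibroblast cells, line 68-5-11; buffer or medium: DMEM plus 5-aza-dC sensitizer; compound: one concentration, pinned; timing: compounds 3 days, fix/stain 15 min at room temperature; benchmarks: positive control ellipticine, 6 µM final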
# TWEAK Fn14 block: TWEAK-Fn14 signaling inhibition; TWEAK-stimulated Fn14 reporter cells, luciferase luminescence, 8 h; inhibition, % at 10 µM; 360,000 tested, 2% active; in the data active means inhibition above about 50%
# EWS-Fli inh: inhibitors of EWS/Fli oncoprotein transcriptional activity; AID 651661; inhibition, % at 12.6 µM; A673 NR0B1-luciferase reporter, viability-normalised; 350,000 tested, 0.67% active;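 active means mean inhibition of at least 50% after viability correction, with every replicate also passing that limit; inconclusive means mean reaches 50% but only one of two replicates passes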;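 further: firefly luciferase signal divided by Alamar Blue viability fluorescence both relative to DMSO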
# LGR2 antag: Drosophila LGR2 receptor signaling inhibition; 380,000 tested, 0.35% active; inhibition, % at 9.99 µM; HEK293 LGR2, CRE-luciferase, bursicon-stimulated, 4 h;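 active means drop in luminescence signal, shown as inhibition above about 50% in the replicate tests, limit read from the data, passing the limit was not always enough; inconclusive means probably only some replicates passing the limit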;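 further: agonist challenge used bursicon conditioned medium at about half maximal strength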
# An asterisk follows results filed as active; ? = inconclusive; . = not tested or not shown; + = active, no number. Rows were chosen to be rich in hits. Some 2.3% of all compounds tested hit in one or more screens of this group.
SMILES,TROY signal inh,FN deposit inh,XiGFP reactiv,TWEAK Fn14 block,EWS-Fli inh,LGR2 antag
OCCN1CCN(c2ncnc3c2sc2nc(N4CCOCC4)c4c(c23)CCC4)CC1,0,.,.,-21,-5,10
CC(C)NC(=O)Nc1ccc2c(c1)C(=O)N([C@@H](C)CO)C[C@H](C)[C@H](CN(C)C(=O)CCC(F)(F)F)OCCCC[C@@H](C)O2,.,3,0,.,.,-2
CCOc1ccc2nc(SCCNS(=O)(=O)c3ccccc3)sc2c1,20,2,0,55*,0,16
Cc1csc(NC(=O)c2cn3ccccc3n2)n1,62*,5,0,91*,73*,89*
Cc1ccc(N2CCN(C(=O)C3CCCN(c4ncnc5c4nc4n5CCCCC4)C3)CC2)c(C)c1 (stereo unspecified),60*,-3,0,45,.,4
Cc1ccn2c(c1)nc(=S)n2C(=O)c1ccccc1,74*,-3,0,98*,71*,.
O=C(NCCNC(=O)c1cc(OCC(F)(F)F)ccc1OCC(F)(F)F)Nc1cccc(C(F)(F)F)c1,24,.,.,5,.,.
CCS(=O)(=O)N1CCC2(CC1)CN(C(=O)Nc1cccc(F)c1)[C@H](CO)c1c2c2ccc(OC)cc2n1C,.,.,0,.,15,9
Cc1ccc(NC(=O)c2nc(S(=O)(=O)Cc3ccccc3)ncc2Cl)cc1,80*,29,1,67*,61*,4
CN(C)S(=O)(=O)c1cccc(NC(=S)NC23CC4CC(CC(C4)C2)C3)c1,9,8,0,62*,1,-7
Cc1noc(C)c1S(=O)(=O)N(C)C[C@@H]1Oc2ccc(NC(=O)Nc3ccc(C(F)(F)F)cc3)cc2CC(=O)N([C@H](C)CO)C[C@@H]1C,.,4,1,.,8,1
CCC(C)(C)NC(=O)C(c1ccc(C)cc1)N(Cc1cccs1)C(=O)c1ccc2c(c1)OCCO2 (stereo unspecified),55*,.,.,88*,.,.
COc1ccc(-c2ccc3c(c2)C2CC3CCN2C(=O)OCc2ccccc2)cc1 (stereo unspecified),-23,+,0,-7,-2,-2
CCNc1nc(NCC)nc(OCCOC(=O)COc2ccc(Cl)cc2Cl)n1,.,.,.,86*,.,.
C[C@@H]1CCCCO[C@H](CN(C)Cc2ccc(C(F)(F)F)cc2)[C@@H](C)CN([C@H](C)CO)C(=O)c2cc(NC(=O)c3ccccc3)ccc2O1,.,.,-1,.,0,0
Cc1ccc(C)c(OCCn2nnc3ccccc32)c1,-29,11,0,-18,-48,-9
Cn1c(SCC(=O)c2ccc(F)cc2)nc2cccnc21,3,.,.,61*,.,.
CC1C(=O)CCC1(C(=O)O)c1ccccc1 (stereo unspecified),-3,.,.,98*,.,0
FC(F)(F)c1ccc(N2CCN(c3cc(-c4ccccc4)nc4ncnn34)CC2)nc1,67*,3,.,80*,.,.
CCc1ccc2[nH]c(=O)c(CN(CCCN3CCOCC3)C(=O)Nc3ccc(Cl)cc3)cc2c1,-18,.,.,5,.,10
COc1ccc(N=C2C(=Nc3ccc(OC)cc3)N(c3ccccc3)C(=S)N2C(=O)c2ccc(Cl)cc2)cc1,18,-7,.,66*,.,.
Cc1ccsc1/C=C1\CCc2ccccc2C1=O,35,.,.,82*,.,.
CN1C(=O)C(C)(C)c2cc(S(=O)(=O)N(C)Cc3ccccc3)ccc21,12,-1,0,20,10,-8
Cc1cccc(OCCCC(=O)Nc2ccc(S(=O)(=O)Nc3onc(C)c3C)cc2)c1,-15,.,.,4,.,.
O=C(CNC(=O)/C(=C\c1ccc(F)cc1)NC(=O)c1ccccc1)OCc1ccccc1,3,.,.,-5,.,.
SMILES,TROY signal inh,FN deposit inh,XiGFP reactiv,TWEAK Fn14 block,EWS-Fli inh,LGR2 antag
C[C@H](CO)N1C[C@H](C)[C@@H](CN(C)CC2CCCCC2)OCCCC[C@H](C)Oc2ccc(NS(=O)(=O)c3ccc(F)cc3)cc2C1=O,.,.,0,.,1,-13
O=C(O)Cc1coc2cc3c(cc12)CCC3,3,-3,0,15,0,8
COc1ccc(CCNc2oc(COc3ccccc3Cl)nc2C#N)cc1OC,52*,-6,0,43,0,-5
Cc1ccc(C(=O)Nc2ccc3ccccc3c2)cc1,54*,2,0,87*,?,.
C[C@H]1CN([C@@H](C)CO)C(=O)Cc2cc(NC(=O)Cn3cnnn3)ccc2O[C@@H]1CN(C)S(C)(=O)=O,.,.,0,.,-5,-8
C[C@H]1CN([C@@H](C)CO)C(=O)Cc2cc(N(C)C)ccc2O[C@@H]1CN(C)C(=O)Nc1cccc2ccccc12,.,.,0,.,5,-6
O=C(NNC(=O)c1cc(-c2cccnc2)nc2ccccc12)Nc1ccc(Cl)cc1,52*,13,0,13,-31,-31
O=C(/C=C/Nc1ccccc1)c1ccccc1,-23,.,.,37,.,.
O=C(CSc1nc2ccccc2[nH]1)N/N=C/c1ccncc1,57*,0,0,-31,-2,-4
COc1ccc(/C=N/Nc2nncc3ccccc23)cc1,-3,.,0,43,67*,-61
Fc1ccccc1CN1[C@@H]2CNC[C@H]1C2c1ccc(-c2ccncc2)cc1 (stereo partly specified),.,4,0,.,0,0
Cc1cc(C)n(-c2ccc(C(=O)Nc3cccc(S(=O)(=O)N(C)C)c3)cc2)n1,25,7,0,37,7,-10
Cc1cccc(OC(=O)Nc2ccc(C(=O)O)c(O)c2)c1,-14,0,0,-6,-4,9
Cc1cc(C)n(-c2ccc(C(=O)Nc3ccc(S(=O)(=O)N(C)C)cc3)cc2)n1,23,-3,0,32,13,4
COc1ccc(NS(=O)(=O)c2ccc(NC(=O)Cc3cccs3)cc2)cc1,65*,-3,0,38,4,1
COc1cc(C2c3cc4c(cc3OC(N3CCOCC3)C2C)OCO4)cc(OC)c1OC(C)=O (stereo unspecified),10,0,0,5,1,6
CN(C)S(=O)(=O)Oc1ccc(C(=O)Nc2cccc(C(F)(F)F)c2)cc1,15,-18,0,54*,7,-5
O=C(CCl)N1N=C(c2cccs2)CC1c1ccco1 (stereo unspecified),1,4,0,67*,71*,1
CC1CCN(c2c(NCc3ccc(C(=O)N4CCc5ccccc54)cc3)c(=O)c2=O)CC1,29,-8,1,1,53*,.
CC(=O)Nc1ccc(NC2=C/C(=N/S(=O)(=O)c3cccs3)c3ccccc3C2=O)cc1,67*,.,0,99*,18,98*
O=C(C[C@@H]1C=C[C@@H](NC(=O)NC2CCCCC2)[C@H](CO)O1)NCc1ccc(Cl)cc1,.,.,0,.,8,8
CCOc1ccc(Cl)cc1C1=CC(=O)C[C@H](c2ccc(OC)cc2)C1,16,21,0,-9,60*,13
CCCC#Cc1ccc2c(c1)O[C@@H](CN(C)C(=O)c1ccncc1)[C@@H](C)CN([C@@H](C)CO)S2(=O)=O,.,.,-1,.,-22,-10
